Calb biofilm kill = clotrimazole potentiators killing C. albicans biofilm, primary screen, 4-compound mixtures | C. albicans biofilm persisters + clotrimazole, fluorescence viability; primary screen in compound mixtures of four per well | inhibition, % at 7.6 µM | 120,000 tested, 0.02% active | AID 1242, 2008;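 active means inhibition above 30.3% in the primary screen of four-compound pools, then above 30% when the compound was retested; inconclusive means passed the primary limit but could not be retested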;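 further: compounds exposed to preformed 24 h biofilms for 48 h; 0% = untreated biofilm control and 100% = clotrimazole plus chlorhexidine kill blank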
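Incubation: 24 h biofilm formation, then 48 h compound exposure, 37 °C | Material: C. albicans biofilms | Buffer or medium: RPMI/MOPS medium, pH 7.0 | Measured by: 2-h Alamar Blue fluorescence, 535/590 nm excitation/emission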
Pf gametocyte = late stage P. falciparum gametocyte viability inhibitors, primary screen, ATP luminescence, HTS; P. falciparum stage V gametocytes, 24 h; inhibition, % at 10.9 µM; 150,000 tested, 0.065% active;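 active means inhibition above the mean plus 3 SD of compounds within the control limits, set per campaign, cut at about 38% in these data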;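 further: 0% = DMSO wells and 100% = medium only without gametocytes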
ROMK mod = ROMK potassium channel modulators, primary screen, cell-based, thallium flux, MLSMR library; 130,000 tested, 2% active; B-score at 10 µM; AID 1918, 2009; Tet-inducible ROMK, thallium flux fluorescence; actives lie on both sides;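 active means signal ratio slope over the read window, or its plate-corrected B-score, at least 3 SD from the plate mean, either direction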;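 further: B-score of the F/F0 ratio slope over 7 to 12 s after thallium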
Target sequence (P48048 whole entry, looked up): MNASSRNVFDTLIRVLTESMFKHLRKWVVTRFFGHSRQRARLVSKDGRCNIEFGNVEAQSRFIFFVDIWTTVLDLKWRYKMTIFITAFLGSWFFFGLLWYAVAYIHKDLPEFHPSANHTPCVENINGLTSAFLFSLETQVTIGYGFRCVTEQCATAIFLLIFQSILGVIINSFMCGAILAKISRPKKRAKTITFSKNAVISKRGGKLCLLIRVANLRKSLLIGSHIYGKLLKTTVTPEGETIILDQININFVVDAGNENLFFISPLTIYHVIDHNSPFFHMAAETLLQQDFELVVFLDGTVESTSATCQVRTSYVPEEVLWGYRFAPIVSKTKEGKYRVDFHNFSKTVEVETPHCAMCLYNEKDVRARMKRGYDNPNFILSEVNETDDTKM
ROMK hit retest = ROMK channel modulator hit retest, confirmation, cell-based, thallium flux, duplicate, resupplied hits | shares compounds with ROMK mod | 3,000 tested, 54% active | normalized thallium flux (F/F0 slope) at 10 µM | fluorescence ratio; stronger effect = lower value | AID 1917, 2009;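 active means Flux at 10 µM at least 3 SD below or above vehicle control mean in one or both replicates; inconclusive means no clear call, values can overlap the other calls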
Starred values were filed as active, the others as inactive; ? = inconclusive; . = not tested or not shown. Shown is part of a subset that was picked to be rich in hits.

SMILES	Calb biofilm kill	Pf gametocyte	ROMK mod	ROMK hit retest
O=C(NCCN1C(=O)CSC1=O)C1CC(=O)N(c2ccccc2)C1 (stereo not drawn)	.	-17	0.91*	0.081
c1ccc(OCCn2cnc3ccccc32)cc1	.	.	-2.2*	0.067*
CCCC(c1nnnn1C1CCCCC1)N1CCN(C2CCCC2)CC1 (stereo not drawn)	.	-34	.	.
Cc1cc(Cl)n2c(nc3cc(F)c(F)cc32)c1C#N	19	.	-7.2*	0.053*
Cn1c(=O)c2c(ncn2Cc2ccc(Cl)c(Cl)c2)n(C)c1=O	.	.	-2.1*	?
COc1ccc(S(=O)(=O)Nc2ccccc2N2CCOCC2)cc1[N+](=O)[O-]	16	3	.	.
CCOc1ccc2oc(C(=O)OC(C(=O)NC(N)=O)C(C)C)c(C)c2c1 (stereo not drawn)	15	5	-0.31	.
Cc1ccc(NC(=O)c2ccc(Nc3ccccc3F)nc2)cc1	18	.	2.7*	0.081
CNCc1ccc(OCc2ccccc2)c(OC)c1	.	.	-0.013	.
COc1ccc(C2N(C(=O)N3CCOCC3)CCN2S(=O)(=O)c2ccc(C)cc2)cc1 (stereo not drawn)	.	.	1.9*	0.083
CCOC(=O)Cc1csc(NC(=O)c2cc3c(s2)CCCC3)n1	.	4	-0.24	.
C[C@@H]1CN([C@@H](C)CO)C(=O)Cc2cc(NS(=O)(=O)c3cn(C)cn3)ccc2O[C@@H]1CN(C)C(=O)Nc1ccccc1	.	9	.	.
CC(C)c1cccc(C(C)C)c1NC(=O)COC(=O)C1=COCCO1	12	-6	0.14	.
CCc1ccc(OCC(=O)Nc2cccc3c2CCCC3)cc1	17	18	1.2	.
O=C(N/N=C/C(Br)=C\c1ccccc1)c1n[nH]c2c1CCC2	.	11	2.9	.
COc1ccc(OCC(O)COc2ccc(C(=O)O)cc2)cc1 (stereo not drawn)	.	16	.	.
c1ccc(-c2nc(SCc3nc4ccccc4[nH]3)c3oc4ccccc4c3n2)cc1	.	-30	.	.
CCOC(=O)CNC(=O)CCCCCC(=O)NCC(=O)OCC	.	16	0.092	0.071
Cc1ccc(NC(=O)COC(=O)CCc2ccc(S(=O)(=O)N3CCOCC3)cc2)c(C)c1	7	8	0.57	.
COc1cnc(-c2ccccn2)nc1Sc1ccc(C)cc1	7	13	-4.4*	?
COc1cccc(-c2nnc(NC(=O)c3ccc(Cl)s3)o2)c1	6	.	1.9*	.
Cc1cc(C)cc(OCCNC(=O)C(C)N2C(=O)c3ccccc3C2=O)c1 (stereo not drawn)	24	-6	2.4*	0.083
Cc1ccc(NC(=S)N(CCCN2CCCC2)Cc2cccn2Cc2ccc(Cl)cc2)cc1Cl	19	17	.	.
CC(C)CNS(=O)(=O)c1ccccc1C(=O)N1CCCCC1	.	19	.	.
CCN(CC)CCOC(=O)c1ccc(NC(=O)c2ccc(Cl)c(S(=O)(=O)N3CCCCCC3)c2)cc1	-2	-3	-0.76	0.078
SMILES	Calb biofilm kill	Pf gametocyte	ROMK mod	ROMK hit retest
COCCCNC(=O)/C(C#N)=C/c1cc(C)[nH]c1C	23	8	.	.
O=C(O)COC(=O)C1C(c2ccccc2)C(C(=O)O)C1c1ccccc1 (stereo not drawn)	2	-9	1.2	.
O=C(OCc1csc(Nc2ccccc2)n1)c1ccc(Cl)cc1	15	9	.	.
CN(CCn1ccnc1)Cc1cn(-c2ccccc2)nc1-c1ccc2c(c1)OCO2	3	-10	-4.6*	0.052*
OC1(c2ccccc2)CCN(Cc2ccccc2)C2CCCCC21 (stereo not drawn)	0	.	-4.5*	0.067*
O=[N+]([O-])c1cc(S(=O)(=O)N2CCCC2)ccc1O	12	.	0.29	.
COc1ccc2cc(CN(CC3CCCO3)C(=S)NCc3ccco3)c(=O)[nH]c2c1 (stereo not drawn)	9	5	-1.1	.
NS(=O)(=O)c1ccc(CCNC(=O)c2ccc(C#CC3(O)CCCCC3)cc2)cc1	10	-19	-0.43	0.082
COc1ccccc1N=C(C)C1=C(O)CC(c2ccccc2)CC1=O (stereo not drawn)	6	-19	8*	0.082

Compound activity as filed in PubChem.
